Data from PubChem BioAssay AID504358 (Southern Research Specialized Biocontainment Screening …, 2011).
The source made the active and inactive calls.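 How the source made its calls: active means compounds blocking phage killing of the bacteria by at least 50% at some tested dose; inactive means the rest.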

What was measured:
[1] = system: E. coli UTI89 K1F phage lysis inhibition, OD600; assay: protection from K1F lysis, OD600 growth read-out – E. coli UTI89, K1F phage, C7 control, bacterial capsule biogenesis inhibitors, confirmation (AID 504358); conditions: for CC50: measured here: cytotoxicity
Procedure, shortened: (§1)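 Material: E. coli UTI89 K1 cells with K1F phage; reagent: K1F phage, added after compound pre-exposure; incubation: 1.25 h compound, then 3 h phage, 37 °C; detection: absorbance at 600 nm, before infection and 3 h after; control set: phage-resistant kpsM mutant, wells with and without phage; replicates: quadruplicate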

[2] = as above; conditions: E. coli UTI89 K1F phage lysis inhibition, OD600; for SI: measured here: selectivity index CC50/IC50, stronger effect = higher value
Procedure, shortened: as §1

Structure (SMILES)	IC50 [1] [µM]	CC50 [1] [µM]	SI [2]	outcome [2]
O=C(NCc1cc([N+](=O)[O-])ccc1O)c1cccnc1Sc1ccccc1Cl	26.1	> 100	> 3.8	
CC1(C(=O)O)CCC(C(=O)Nc2ccc3ccccc3c2)C1(C)C (stereo unspecified)	69.8	> 100	> 1.4	
CCOc1ccc(-c2cc(NC(=O)c3c(F)cccc3F)c(C(=O)O)s2)cc1	6.2	66.7	10.8	
COc1ccc2nc(NC(=O)c3ccc(Br)s3)sc2c1	10.6	> 100	> 9.4	
Cc1cc(C)c2c(=O)c(-c3cc(C(=O)O)c4cc5ccccc5cc4n3)coc2c1				inactive
O=C(Nc1ccncc1)c1ccc2ncsc2c1	3	> 100	> 33	
O=C(ONc1ccc(N=NC(=O)c2ccccc2O)cc1)c1ccccc1	3.3	45.1	13.7	
CC1=NN2C(=N)/C(=C\c3ccc(SCc4ccco4)o3)C(=O)N=C2S1	22.6	> 100	4.4	
O=C(O)c1cc(-c2c[nH]c3ccccc23)nc2cc3ccccc3cc12				inactive
O=C(NCc1cc([N+](=O)[O-])ccc1O)c1cccnc1Sc1ccccc1		> 100		
O=C(O)c1cc(-c2cccc(Cl)c2)nc2cc3ccccc3cc12				inactive
O=C(COc1ccc(Cl)cc1Cl)Nc1ccc(C(=O)Nc2ccccc2C(=O)O)cc1		45.3		
C=CCOc1ccc(C2c3c(oc4ccccc4c3=O)C(=O)N2CCCN2CCOCC2)cc1 (stereo unspecified)		> 100		inactive
COc1ccc(OC)c(-c2cc(C(=O)O)c3cc4ccccc4cc3n2)c1				inactive
Cc1ccc(C2c3c(oc4cc(C)c(C)cc4c3=O)C(=O)N2CCCN2CCOCC2)cc1 (stereo unspecified)		44.4		inactive
